Assay results as given in ChEMBL document CHEMBL5303300, “EUbOPEN Chemogenomics Library - Multiplex” (2023).
“And” between values parts separate entries of the source, which are not always exact repeats. Identical values can stand only once.

Tested on: Fibroblast
Test: Multiplex assay against human fibroblast
Type: toxicity, cell-based
Details: number of replicates 2
How it was run: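 Cells were classed with CellPathfinder machine-learning gating, first as Hoechst high-intensity objects or normal cells, then (normal cells) as healthy, pyknosed or fragmented nuclei, and finally (pyknosed cells) as mitotic or apoptotic. Staining of live cells at seeding used Hoechst33342, BioTracker Green Microtubule Cytoskeleton Dye, MitoTracker Red and Annexin V Alexa Fluor 680, with imaging on a CQ1 microscope at 37°C and 5% CO2 after compound addition. Tubulin, mitochondrial-mass and membrane-permeability phenotypes are per cents of healthy-nucleus cells.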

[1] = 12 h, 1 µM, compound concentration 1 uM
[2] = 12 h, 10 µM, compound concentration 10 uM
[3] = 24 h, 1 µM, compound concentration 1 uM
[4] = 24 h, 10 µM, compound concentration 10 uM
[5] = 48 h, 1 µM, compound concentration 1 uM
[6] = 48 h, 10 µM, compound concentration 10 uM

CS(=O)(=O)c1ccc(C(=O)Nc2cccc(COc3ccc(Br)cc3CN3CC[C@@H](O)C3)c2)c(Cl)c1.O=CO
Population Apoptotic (%) [1]: 41% and 38%
Population Fragmented Nuclei (%) [1]: 8%
Population Healthy Nuclei (%) [1]: 61% and 73%
Population Hoechst High Intensity Objects (%) [1]: 0%
Population Mitotic Cells (%) [1]: 58% and 61%
Population Normal (%) [1]: 100%
Population Pyknosed Nuclei (%) [1]: 18%
Total Cell Count [1]: 146 and 167
Population Apoptotic (%) [2]: 50% and 40%
Population Fragmented Nuclei (%) [2]: 18% and 16%
Population Healthy Nuclei (%) [2]: 55% and 61%
Population Hoechst High Intensity Objects (%) [2]: 0%
Population Mitotic Cells (%) [2]: 49% and 59%
Population Normal (%) [2]: 100%
Population Pyknosed Nuclei (%) [2]: 25% and 22%
Total Cell Count [2]: 224 and 280
Population Apoptotic (%) [3]: 60% and 46%
Population Fragmented Nuclei (%) [3]: 14% and 15%
Population Healthy Nuclei (%) [3]: 63% and 67%
Population Hoechst High Intensity Objects (%) [3]: 0%
Population Mitotic Cells (%) [3]: 40% and 53%
Population Normal (%) [3]: 100%
Population Pyknosed Nuclei (%) [3]: 22% and 17%
Total Cell Count [3]: 156 and 186
Population Apoptotic (%) [4]: 72% and 79%
Population Fragmented Nuclei (%) [4]: 28% and 23%
Population Healthy Nuclei (%) [4]: 52% and 63%
Population Hoechst High Intensity Objects (%) [4]: 1% and 0%
Population Mitotic Cells (%) [4]: 27% and 20%
Population Pyknosed Nuclei (%) [4]: 18% and 13%
Total Cell Count [4]: 262 and 331
Population Apoptotic (%) [5]: 71% and 57%
Population Fragmented Nuclei (%) [5]: 18% and 16%
Population Healthy Nuclei (%) [5]: 62% and 67%
Population Hoechst High Intensity Objects (%) [5]: 0%
Population Mitotic Cells (%) [5]: 28% and 42%
Population Normal (%) [5]: 100%
Population Pyknosed Nuclei (%) [5]: 18% and 15%
Total Cell Count [5]: 154 and 164
Population Apoptotic (%) [6]: 84% and 82%
Population Fragmented Nuclei (%) [6]: 32% and 30%
Population Healthy Nuclei (%) [6]: 56% and 58%
Population Hoechst High Intensity Objects (%) [6]: 1% and 0%
Population Mitotic Cells (%) [6]: 15% and 17%
Population Normal (%) [6]: 100%
Population Pyknosed Nuclei (%) [6]: 10%
Total Cell Count [6]: 300 and 395

Cc1ccc2c(c1CCC(=O)O)CC[C@@H](NS(=O)(=O)c1ccc(Cl)cc1)C2 [TERUTROBAN]
Population Apoptotic (%) [1]: 25% and 43%
Population Fragmented Nuclei (%) [1]: 8%
Population Healthy Nuclei (%) [1]: 71% and 75%
Population Hoechst High Intensity Objects (%) [1]: 0%
Population Membrane Permeable-Phenotype (%) [1]: 5% and 3%
Population Mitochondria Different-Phenotype (%) [1]: 1%
Population Mitotic Cells (%) [1]: 74% and 56%
Population Normal (%) [1]: 100%
Population Pyknosed Nuclei (%) [1]: 19% and 15%
Population Tubulin-Different-Phenotype (%) [1]: 10% and 7%
Total Cell Count [1]: 221 and 236
Population Apoptotic (%) [2]: 40% and 55%
Population Fragmented Nuclei (%) [2]: 8% and 15%
Population Healthy Nuclei (%) [2]: 69% and 67%
Population Hoechst High Intensity Objects (%) [2]: 0%
Population Membrane Permeable-Phenotype (%) [2]: 11% and 7%
Population Mitochondria Different-Phenotype (%) [2]: 1% and 0%
Population Mitotic Cells (%) [2]: 59% and 44%
Population Normal (%) [2]: 100%
Population Pyknosed Nuclei (%) [2]: 21% and 16%
Population Tubulin-Different-Phenotype (%) [2]: 26% and 19%
Total Cell Count [2]: 203 and 208
Population Apoptotic (%) [3]: 50% and 40%
Population Fragmented Nuclei (%) [3]: 10% and 14%
Population Healthy Nuclei (%) [3]: 74% and 75%
Population Hoechst High Intensity Objects (%) [3]: 0%
Population Membrane Permeable-Phenotype (%) [3]: 1%
Population Mitochondria Different-Phenotype (%) [3]: 1% and 0%
Population Mitotic Cells (%) [3]: 50% and 59%
Population Normal (%) [3]: 100%
Population Pyknosed Nuclei (%) [3]: 14% and 10%
Population Tubulin-Different-Phenotype (%) [3]: 9% and 3%
Total Cell Count [3]: 219 and 249
Population Apoptotic (%) [4]: 52% and 51%
Population Fragmented Nuclei (%) [4]: 10% and 14%
Population Healthy Nuclei (%) [4]: 73% and 72%
Population Hoechst High Intensity Objects (%) [4]: 0%
Population Membrane Permeable-Phenotype (%) [4]: 5% and 8%
Population Mitochondria Different-Phenotype (%) [4]: 2% and 0%
Population Mitotic Cells (%) [4]: 47% and 48%
Population Normal (%) [4]: 100%
Population Pyknosed Nuclei (%) [4]: 16% and 13%
Population Tubulin-Different-Phenotype (%) [4]: 20% and 11%
Total Cell Count [4]: 218 and 222
Population Apoptotic (%) [5]: 70% and 77%
Population Fragmented Nuclei (%) [5]: 13% and 14%
Population Healthy Nuclei (%) [5]: 77% and 76%
Population Hoechst High Intensity Objects (%) [5]: 0%
Population Membrane Permeable-Phenotype (%) [5]: 5% and 2%
Population Mitochondria Different-Phenotype (%) [5]: 0%
Population Mitotic Cells (%) [5]: 30% and 22%
Population Normal (%) [5]: 100%
Population Pyknosed Nuclei (%) [5]: 8%
Population Tubulin-Different-Phenotype (%) [5]: 7% and 1%
Total Cell Count [5]: 225 and 259
Population Apoptotic (%) [6]: 62% and 38%
Population Fragmented Nuclei (%) [6]: 8% and 16%
Population Healthy Nuclei (%) [6]: 79% and 77%
Population Hoechst High Intensity Objects (%) [6]: 0%
Population Membrane Permeable-Phenotype (%) [6]: 6% and 3%
Population Mitochondria Different-Phenotype (%) [6]: 1% and 0%
Population Mitotic Cells (%) [6]: 37% and 61%
Population Normal (%) [6]: 100%
Population Pyknosed Nuclei (%) [6]: 12% and 5%
Population Tubulin-Different-Phenotype (%) [6]: 12%
Total Cell Count [6]: 230 and 225

Cc1cc(NC(=O)c2cccc(NC(=O)/C=C/CN(C)C)c2)ccc1Nc1nccc(-c2cccnc2)n1
Population Apoptotic (%) [1]: 39% and 33%
Population Fragmented Nuclei (%) [1]: 12% and 17%
Population Healthy Nuclei (%) [1]: 63% and 56%
Population Hoechst High Intensity Objects (%) [1]: 0%
Population Membrane Permeable-Phenotype (%) [1]: 9% and 11%
Population Mitochondria Different-Phenotype (%) [1]: 0% and 1%
Population Mitotic Cells (%) [1]: 60% and 66%
Population Normal (%) [1]: 100%
Population Pyknosed Nuclei (%) [1]: 24% and 25%
Population Tubulin-Different-Phenotype (%) [1]: 18% and 11%
Total Cell Count [1]: 190 and 197
Population Apoptotic (%) [2]: 48% and 33%
Population Fragmented Nuclei (%) [2]: 4% and 10%
Population Healthy Nuclei (%) [2]: 53% and 56%
Population Hoechst High Intensity Objects (%) [2]: 0%
Population Membrane Permeable-Phenotype (%) [2]: 7% and 14%
Population Mitochondria Different-Phenotype (%) [2]: 8% and 2%
Population Mitotic Cells (%) [2]: 51% and 66%
Population Normal (%) [2]: 100% and 99%
Population Pyknosed Nuclei (%) [2]: 41% and 33%
Population Tubulin-Different-Phenotype (%) [2]: 77% and 50%
Total Cell Count [2]: 130 and 219
Population Apoptotic (%) [3]: 47% and 40%
Population Fragmented Nuclei (%) [3]: 22% and 24%
Population Healthy Nuclei (%) [3]: 54% and 52%
Population Hoechst High Intensity Objects (%) [3]: 0%
Population Membrane Permeable-Phenotype (%) [3]: 5% and 3%
Population Mitochondria Different-Phenotype (%) [3]: 0% and 2%
Population Mitotic Cells (%) [3]: 52% and 59%
Population Normal (%) [3]: 100%
Population Pyknosed Nuclei (%) [3]: 23%
Population Tubulin-Different-Phenotype (%) [3]: 21% and 13%
Total Cell Count [3]: 230 and 222
Population Apoptotic (%) [4]: 53% and 39%
Population Fragmented Nuclei (%) [4]: 11%
Population Healthy Nuclei (%) [4]: 36% and 51%
Population Hoechst High Intensity Objects (%) [4]: 0%
Population Membrane Permeable-Phenotype (%) [4]: 6% and 7%
Population Mitochondria Different-Phenotype (%) [4]: 18% and 13%
Population Mitotic Cells (%) [4]: 46% and 60%
Population Normal (%) [4]: 99%
Population Pyknosed Nuclei (%) [4]: 51% and 36%
Population Tubulin-Different-Phenotype (%) [4]: 81% and 63%
Total Cell Count [4]: 118 and 221
Population Apoptotic (%) [5]: 68% and 75%
Population Fragmented Nuclei (%) [5]: 24% and 29%
Population Healthy Nuclei (%) [5]: 62% and 60%
Population Hoechst High Intensity Objects (%) [5]: 0%
Population Membrane Permeable-Phenotype (%) [5]: 6% and 4%
Population Mitochondria Different-Phenotype (%) [5]: 1% and 0%
Population Mitotic Cells (%) [5]: 31% and 25%
Population Normal (%) [5]: 100% and 99%
Population Pyknosed Nuclei (%) [5]: 13% and 10%
Population Tubulin-Different-Phenotype (%) [5]: 23% and 29%
Total Cell Count [5]: 237 and 239
Population Apoptotic (%) [6]: 82% and 60%
Population Fragmented Nuclei (%) [6]: 14%
Population Healthy Nuclei (%) [6]: 30% and 39%
Population Hoechst High Intensity Objects (%) [6]: 0%
Population Membrane Permeable-Phenotype (%) [6]: 19% and 12%
Population Mitochondria Different-Phenotype (%) [6]: 22% and 15%
Population Mitotic Cells (%) [6]: 17% and 39%
Population Normal (%) [6]: 100% and 99%
Population Pyknosed Nuclei (%) [6]: 54% and 45%
Population Tubulin-Different-Phenotype (%) [6]: 80% and 78%
Total Cell Count [6]: 117 and 218
